Legend:
tumors = conditions: cited from earlier work
integrin αvβ3 = assay: ^99mTc-3P-RGD2 SPECT/CT tumor uptake during linifanib therapy, MDA-MB-435 model; type: in vivo, athymic nude mice
Procedure, shortened: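 Size-matched groups (n = 5; mean tumor 180 ± 90 mm3) of female nude mice with fat-pad MDA-MB-435 tumors received vehicle (0.15% HPMC, 2% ethanol, 5% Tween 80, 20% PEG400, 73% saline) or test compound at 12.5 mg/kg orally twice daily (>8 h apart) from day 0. Radiotracer (>95% radiochemical purity, in saline) was given i.v. Multi-pinhole SPECT/CT on days -1, 1, 4 and 11 was quantified as %ID and %ID/cm3.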

MDA-MB-435 tumors = assay: Tumor immunohistochemistry; type: in vivo, athymic nude mice
Procedure, shortened: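 Fat-pad MDA-MB-435 tumors came from mice given vehicle or oral test compound (12.5 mg/kg twice daily) and were harvested on days -1, 1, 4 and 11. Frozen 5 μm OCT sections were fixed in ice-cold acetone (10 min) and blocked in 10% goat serum (30 min). They were stained 1 h with hamster anti-integrin β3 and rat anti-CD31 (1:100), then Cy3/FITC secondaries (1:100), and read by fluorescence microscopy. H&E sections were examined for blood vessels.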

U87MG gliomas = conditions: xenografted U87MG model; cited from earlier work
PC-3 prostate tumors = conditions: xenografted PC-3 model; cited from earlier work
[1] = tested on: pre-clinical tumor models; conditions: variety of pre-clinical tumor models; cited from earlier work
[2] = tested on: VEGF and PDGF receptor families; conditions: in vitro; cited from earlier work
tumor = conditions: 2 days after sunitinib therapy; cited from earlier work
integrin αvβ3 and αvβ5 = conditions: low concentrations; cited from earlier work
[3] = 12.5 mg/kg orally twice daily, as early as 24 h, SPECT/CT quantification, n = 5

Cc1nc(Nc2ncc(C(=O)Nc3c(C)cccc3Cl)s2)cc(N2CCN(CCO)CC2)n1 [dasatinib]
uptake of ^64Cu-DOTA-RGD in the treated tumors (tumors): significantly reduce

Cc1ccc(F)c(NC(=O)Nc2ccc(-c3cccc4[nH]nc(N)c34)cc2)c1 [linifanib]
%ID tumor uptake of ^99mTc-3P-RGD2 in linifanib-treated group (integrin αvβ3; [3]): dramatic reduction
%ID/cm^3 tumor uptake of ^99mTc-3P-RGD2 in linifanib-treated group (integrin αvβ3; [3]): dramatic reduction
tumor uptake (%ID and %ID/g) of ^99mTc-3P-RGD2 in linifanib-treated group (integrin αvβ3; over the next 10 days after the first 24 h of linifanib therapy): steady tumor uptake reduction
blood vessel density (MDA-MB-435 tumors; H&E staining of tumor slices, within 24 h after initiation of linifanib therapy): dramatically reduced
integrin αvβ3 on neovasculature (MDA-MB-435 tumors; IHC staining of tumor slices, after 24 h of linifanib therapy): disappeared almost completely
tumor cell integrin αvβ3 expression level (MDA-MB-435 tumors; IHC staining of tumor slices, during the 11-day period of linifanib therapy): decreased steadily
tumor uptake (%ID and %ID/cm^3) and T/M ratios of ^99mTc-3P-RGD2 after linifanib treatment (U87MG gliomas): significant decrease
tumor volume or tumor uptake of ^99mTc-3P-RGD2 after linifanib treatment (PC-3 prostate tumors): no significant changes
effect on tumors in vivo [1]: pronounced regression of tumors
phosphorylation of members of VEGF and PDGF receptor families [2]: inhibit the phosphorylation

CCN(CC)CCNC(=O)c1c(C)[nH]c(/C=C2\C(=O)Nc3ccc(F)cc32)c1C [sunitinib]
tumor uptake of [^18F]AH111585 after sunitinib therapy (tumor): significantly reduced

Cilengitide
effect on tumor growth and angiogenesis (integrin αvβ3 and αvβ5): stimulate tumor growth and angiogenesis

Source: publication PMC3841333 (Theranostics, 2013)
